Measured values from ChEMBL document CHEMBL1125559, “Analogues of platelet activating factor. 7. Bis-aryl amide and bis-aryl urea receptor antagonists of PAF” (J Med Chem, 1992).

Legend:
Mus musculus [1] = experiment: Compound was evaluated for PAF-induced lethality in mouse (intraperitoneally at a dose of 1.0 mg/kg in saline 0.5 hr before lethal intravenous PAF challenge 75-150 mg/kg); format: ADME, organism-based; design: dose 1 mg/kg, route intraperitoneal; details: in vivo
In short: (§1)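 Female Swiss-Webster mice (20-25 g) received test compound ip in saline (10 mL/Kg); controls got saline alone. The PAF dose was chosen daily from small pilot groups. Survival was scored at 1.5 h and recorded as dead/total.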

Oryctolagus cuniculus [2] = organism: Oryctolagus cuniculus; experiment: Concentration required to inhibit PAF (5*10e-8 M) induced platelet aggregation in rabbit platelet rich plasma(PRP) by 50%; format: functional, organism-based
In short: (§2)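 Rabbit PRP came from blood spun at 800 rpm for 15 min at room temperature, with platelet counts of 350 000–550 000/µL. PRP was equilibrated 1–2 min at 37 °C in an aggregometer. It was preincubated 5 min with test compound (final 10^-8 to 10^-5 M; methanol stock diluted in saline) or saline, then challenged with L-C16-PAF. IC50 was taken from concentration–response curves of aggregation magnitude and averaged over separate determinations.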

Mus musculus [3] = experiment: Compound was evaluated for PAF-induced lethality in mouse (intraperitoneally at a dose of 1.0 mg/kg in saline 0.5 hr before lethal intravenous PAF challenge 75-150 mg/kg); 16/27; format: ADME, organism-based; design: dose 1 mg/kg; details: in vivo; in short: as §1
Mus musculus [4] = experiment: Compound was evaluated for PAF-induced lethality in mouse (intraperitoneally at a dose of 1.0 mg/kg in saline 0.5 h before lethal intravenous PAF challenge 75-150 mg/kg); 12/14; format: ADME, organism-based; design: dose 1 mg/kg; details: in vivo; in short: as §1
Mus musculus [5] = experiment: Compound was evaluated for PAF-induced lethality in mouse (intraperitoneally at a dose of 1.0 mg/kg in saline 0.5 hr before lethal intravenous PAF challenge 75-150 mg/kg); 2/10; format: ADME, organism-based; design: dose 1 mg/kg; details: in vivo; in short: as §1
Oryctolagus cuniculus [6] = organism: Oryctolagus cuniculus; experiment: Concentration required to inhibit PAF (5*10e-8 M) induced platelet aggregation in rabbit platelet rich plasma(PRP) by 50% at 10 uM; format: functional
Mus musculus [7] = experiment: Compound was evaluated for PAF-induced lethality in mouse (intraperitoneally at a dose of 1.0 mg/kg in saline 0.5 hr before lethal intravenous PAF challenge 75-150 mg/kg); 11/15; format: ADME, organism-based; design: dose 1 mg/kg; details: in vivo; in short: as §1
Oryctolagus cuniculus [8] = organism: Oryctolagus cuniculus; experiment: Concentration required to inhibit PAF (1*10e-7 M) induced platelet aggregation in rabbit platelet rich plasma(PRP) by 50%; format: functional, organism-based; in short: as §2
Mus musculus [9] = experiment: Compound was evaluated for PAF-induced lethality in mouse (intraperitoneally at a dose of 1.0 mg/kg in saline 0.5 hr before lethal intravenous PAF challenge 75-150 mg/kg); 10/17; format: ADME, organism-based; design: dose 1 mg/kg; details: in vivo; in short: as §1
Mus musculus [10] = experiment: Compound was evaluated for PAF-induced lethality in mouse (intraperitoneally at a dose of 1.0 mg/kg in saline 0.5 hr before lethal intravenous PAF challenge 75-150 mg/kg); 8/13; format: ADME, organism-based; design: dose 1 mg/kg, route intravenous; details: in vivo; in short: as §1
Mus musculus [11] = experiment: Compound was evaluated for PAF-induced lethality in mouse (intraperitoneally at a dose of 1.0 mg/kg in saline 0.5 hr before lethal intravenous PAF challenge 75-150 mg/kg); 12/12; format: ADME, organism-based; design: dose 1 mg/kg; details: in vivo; in short: as §1
Mus musculus [12] = experiment: Compound was evaluated for PAF-induced lethality in mouse (intraperitoneally at a dose of 1.0 mg/kg in saline 0.5 hr before lethal intravenous PAF challenge 75-150 mg/kg); 11/14; format: ADME, organism-based; design: dose 1 mg/kg; details: in vivo; in short: as §1
Mus musculus [13] = experiment: Compound was evaluated for PAF-induced lethality in mouse (intraperitoneally at a dose of 1.0 mg/kg in saline 0.5 hr before lethal intravenous PAF challenge 75-150 mg/kg); 8/12; format: ADME, organism-based; design: dose 1 mg/kg, route intravenous; details: in vivo; in short: as §1
Mus musculus [14] = experiment: Compound was evaluated number of mouse dead out of total (intraperitoneally at a dose of 1.0 mg/kg in saline 0.5 hr before lethal intravenous PAF challenge 75-150 mg/kg); 6/12; format: ADME, organism-based; design: dose 1 mg/kg, route intravenous; details: in vivo; in short: as §1
Mus musculus [15] = experiment: Compound was evaluated for PAF-induced lethality in mouse (intraperitoneally at a dose of 1.0 mg/kg in saline 0.5 hr before lethal intravenous PAF challenge 75-150 mg/kg); 5/12; format: ADME, organism-based; design: dose 1 mg/kg, route intravenous; details: in vivo; in short: as §1

CCCCCCCCCCCCCCOc1cccc(OP(=O)([O-])Oc2cccc(C[n+]3csc(C)c3)c2)c1C(=O)OC
Lethality (Mus musculus [1]): 15%

CCCCCCCCCCCCCCOc1c(OC)cc(CN(C(C)=O)c2cccc(C[n+]3csc(C)c3)c2)cc1OC
IC50 (Oryctolagus cuniculus [2]): 0.57 µM

CCCCCCCCCCCCCCOc1ccc(OC)cc1CN(C(C)=O)c1cccc(C[n+]2csc(C)c2)c1.[Br-]
Dead/total (Mus musculus [3]): 16
Lethality (Mus musculus [1]): 59%
IC50 (Oryctolagus cuniculus [2]): 0.32 µM

CCCCCCCCCCCCCCOc1cc(CN(C(C)=O)c2cccc(C[n+]3csc(C)c3)c2)ccc1C.[Br-]
Dead/total (Mus musculus [4]): 12
Lethality (Mus musculus [1]): 86%
IC50 (Oryctolagus cuniculus [2]): 6.7 µM

CCCCCCCCCCCCCCOc1c(C)cccc1CN(C(C)=O)c1cccc(C[n+]2csc(C)c2)c1.[Br-]
Dead/total (Mus musculus [5]): 2
Lethality (Mus musculus [1]): 20%
IC50 (Oryctolagus cuniculus [2]): 3.2 µM

CCCCCCCCCCCCCCOc1cc(CNC(=O)c2cccc(C[n+]3csc(C)c3)c2)cc(OC)c1.[Br-]
Inhibition (Oryctolagus cuniculus [6]): 43%

CCCCCCCCCCCCCCOc1cccc(CN(C(C)=O)c2cccc(C[n+]3csc(C)c3)c2)c1
IC50 (Oryctolagus cuniculus [2]): 0.74 µM

CCCCCCCCCCCCCCOc1ccc(CNC(=O)c2cccc(C[n+]3csc(C)c3)c2)cc1
IC50 (Oryctolagus cuniculus [2]): 0.4 µM

CCCCCCCCCCCCCCOc1cc(OC)ccc1CN(C(C)=O)c1cccc(C[n+]2csc(C)c2)c1.[Br-]
Dead/total (Mus musculus [7]): 11
Lethality (Mus musculus [1]): 73%
IC50 (Oryctolagus cuniculus [2]): 1.4 µM

CCCCCCCCCCCCCCOc1ccc(CN(C(C)=O)c2cccc(C[n+]3csc(C)c3)c2)cc1C(C)(C)C
IC50 (Oryctolagus cuniculus [8]): 0.35 µM

CCCCCCCCCCCCCCOc1ccc(CN(C(C)=O)c2cccc(C[n+]3csc(C)c3)c2)cc1Cl.[Br-]
Dead/total (Mus musculus [9]): 10
Lethality (Mus musculus [1]): 59%
IC50 (Oryctolagus cuniculus [2]): 0.13 µM

CCCCCCCCCCCCCCOc1c(C)cc(CNC(=O)c2cccc(C[n+]3csc(C)c3)c2)cc1C
IC50 (Oryctolagus cuniculus [2]): 3.1 µM

CCCCCCCCCCCCCCOc1ccc(CN(C(=O)NC)c2cccc(C[n+]3csc(C)c3)c2)cc1.[Br-]
Dead/total (Mus musculus [10]): 8
Lethality (Mus musculus [1]): 62%
IC50 (Oryctolagus cuniculus [2]): 0.53 µM

CCCCCCCCCCCCCCCCOc1ccc(OCC(=O)Nc2ccccc2C[n+]2csc(C)c2)cc1
IC50 (Oryctolagus cuniculus [2]): 11.2 µM

CCCCCCCCCCCCCCOc1ccc(CNC(=O)c2cccc(C[n+]3csc(C)c3)c2)cc1C(C)(C)C
IC50 (Oryctolagus cuniculus [2]): 3.5 µM

CCCCCCCCCCCCCCOc1cccc(CC(=O)Nc2cccc(C[n+]3csc(C)c3)c2)c1.[Br-]
Dead/total (Mus musculus [11]): 12
Lethality (Mus musculus [1]): 100%
IC50 (Oryctolagus cuniculus [2]): 0.55 µM

CCCCCCCCCCCCCCOc1ccc(NC(=O)Nc2cccc(C[n+]3csc(C)c3)c2)cc1
IC50 (Oryctolagus cuniculus [2]): 1.5 µM

CCCCCCCCCCCCCCOc1ccc(CN(C(C)=O)c2ccc(C[n+]3csc(C)c3)cc2)cc1
IC50 (Oryctolagus cuniculus [2]): 2.1 µM

CCCCCCCCCCCCCCOc1ccc(CN(C(=O)CCC)c2cccc(C[n+]3csc(C)c3)c2)cc1.[Br-]
Lethality (Mus musculus [1]): 79%
Dead/total (Mus musculus [12]): 11
IC50 (Oryctolagus cuniculus [2]): 0.26 µM

CCCCCCCCCCCCCCOc1ccc(CC(=O)Nc2ccc(C[n+]3csc(C)c3)cc2)cc1.[Br-]
Lethality (Mus musculus [1]): 80%
Dead/total (Mus musculus [13]): 8
IC50 (Oryctolagus cuniculus [2]): 0.6 µM

CCCCCCCCCCCCOc1ccc(CC(=O)Nc2cccc(C[n+]3csc(C)c3)c2)cc1.[Br-]
Dead/total (Mus musculus [14]): 6
Lethality (Mus musculus [1]): 55%
IC50 (Oryctolagus cuniculus [2]): 2.9 µM

COc1cc([C@H]2CC[C@H](c3cc(OC)c(OC)c(OC)c3)O2)cc(OC)c1OC
IC50 (Oryctolagus cuniculus [2]): 1.6 µM

CCCCCCCCCCCCCCOc1ccc(CNc2cccc(C[n+]3csc(C)c3)c2)cc1.[Br-]
Dead/total (Mus musculus [15]): 5
Lethality (Mus musculus [1]): 42%
IC50 (Oryctolagus cuniculus [2]): 7.1 µM
